Laboratory results: ChEMBL document CHEMBL4480434, “Anacolosins A-F and Corymbulosins X and Y, Clerodane Diterpenes from Anacolosa clarkii Exhibiting Cytotoxicity toward Pediatric Cancer Cell Lines” (2019)

Legend:
Assay type in all cases: functional
A673 [1] = assay: Antiproliferative activity against human A673 cells assessed as growth inhibition after 48 hrs by sulforhodamine B assay; conditions: A673, 48 h
In short: (§1)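 A-673, SJCRH30 and Hep293TT cells in RPMI-1640 with 5% FBS and 0.5% gentamycin at 37 °C, 5% CO2, seeded at 4000–6000 cells/well and adhered overnight. DMSO solutions added to triplicate wells (0.5% v/v DMSO final) for 48 h. Medium removed, cells fixed with 10% TCA, SRB absorbance compared with vehicle and time-0 plates. TGI from nonlinear regression; n = 3, mean ± SEM.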

[2] = Antiproliferative activity against human SJCRH30 cells assessed as growth inhibition after 48 hrs by sulforhodamine B assay; in short: as §1
[3] = Antiproliferative activity against human D283 cells assessed as growth inhibition after 48 hrs by sulforhodamine B assay; conditions: D283, 48 h
In short: (§2)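 D283 medulloblastoma cells grown in IMEM with 5% FBS and 0.3% gentamycin at 37 °C, 5% CO2, plated at 4000–6000 cells/well overnight. Compound in DMSO (0.5% v/v final), triplicate wells, 48 h. Because cells adhere poorly, 20% TCA added directly to the medium for fixation. SRB absorbance referenced to vehicle and time-0 plates; TGI by nonlinear regression, n = 3, mean ± SEM.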

Hep293TT [4] = assay: Antiproliferative activity against human Hep293TT cells assessed as growth inhibition after 48 hrs by sulforhodamine B assay; in short: as §1
A673 [5] = assay: Antiproliferative activity against human A673 cells assessed as growth inhibition after 48 hrs by sulforhodamine B assay relative to control; conditions: A673, 48 h; in short: as §1
[6] = Antiproliferative activity against human SJCRH30 cells assessed as growth inhibition after 48 hrs by sulforhodamine B assay relative to control; in short: as §1
[7] = Antiproliferative activity against human D283 cells assessed as growth inhibition after 48 hrs by sulforhodamine B assay relative to control; conditions: D283, 48 h; in short: as §2
Hep293TT [8] = assay: Antiproliferative activity against human Hep293TT cells assessed as growth inhibition after 48 hrs by sulforhodamine B assay relative to control; in short: as §1

## C=CC(=C)CCC1(C)C(C)CC(=O)C23C(=C[C@H](OC(=O)[C@@H](C)CC)CC12)[C@@H](OC(C)=O)O[C@H]3OC(C)=O (some centres undefined)
A673 [1]
  TGI: 1200 nM
[2]
  TGI: 730 nM
[3]
  TGI: 660 nM
Hep293TT [4]
  TGI: 800 nM
A673 [5]
  Emax: 100%
[6]
  Emax: 100%
[7]
  Emax: 100%
Hep293TT [8]
  Emax: 100%

## CCC1=C[C@@H]2CN(C1)Cc1c([nH]c3ccccc13)[C@@](C(=O)OC)(c1cc3c(cc1OC)N(C)[C@H]1[C@@](O)(C(=O)OC)[C@H](OC(C)=O)[C@]4(CC)C=CCN5CC[C@]31[C@@H]54)C2 [VINORELBINE]
A673 [1]
  TGI: 6 nM
[2]
  TGI: 6 nM
[3]
  TGI: 80 nM
Hep293TT [4]
  TGI: 80 nM

## C=CC(=C)CCC1(C)C(C)CC(O)C23C(=C[C@H](OC(=O)CC(C)C)CC12)[C@@H](OC(C)=O)O[C@H]3OC(C)=O (some centres undefined)
A673 [1]
  TGI: 700 nM
[2]
  TGI: 340 nM
[3]
  TGI: 360 nM
Hep293TT [4]
  TGI: 220 nM
A673 [5]
  Emax: 100%
[6]
  Emax: 100%
[7]
  Emax: 100%
Hep293TT [8]
  Emax: 100%

## C=CC(=C)CCC1(C)C(C)CC(=O)C23C(=C[C@H](OC(=O)CC)CC12)[C@@H](OC(C)=O)O[C@H]3OC(C)=O (some centres undefined)
A673 [1]
  TGI: 1100 nM
[2]
  TGI: 520 nM
[3]
  TGI: 700 nM
Hep293TT [4]
  TGI: 1000 nM
A673 [5]
  Emax: 100%
[6]
  Emax: 100%
[7]
  Emax: 100%
Hep293TT [8]
  Emax: 100%

## C=CC(=C)CCC1(C)C(C)CC(O)C23C(=C[C@H](OC(=O)CC)CC12)[C@@H](OC(C)=O)O[C@H]3OC(C)=O (some centres undefined)
A673 [1]
  TGI: 900 nM
[2]
  TGI: 360 nM
[3]
  TGI: 500 nM
Hep293TT [4]
  TGI: 300 nM
A673 [5]
  Emax: 100%
[6]
  Emax: 100%
[7]
  Emax: 100%
Hep293TT [8]
  Emax: 100%

## C=CC(=C)CCC1(C)C(C)CC(=O)C23C(=C[C@H](OC(=O)CCC)CC12)[C@@H](OC(C)=O)O[C@H]3OC(C)=O (some centres undefined)
A673 [1]
  TGI: 1000 nM
[2]
  TGI: 500 nM
[3]
  TGI: 600 nM
Hep293TT [4]
  TGI: 900 nM
A673 [5]
  Emax: 100%
[6]
  Emax: 100%
[7]
  Emax: 100%
Hep293TT [8]
  Emax: 100%

## C=CC(=C)CCC1(C)C(C)CC(O)C23C(=C[C@H](OC(=O)[C@@H](C)CC)CC12)[C@@H](OC(C)=O)O[C@H]3OC(C)=O (some centres undefined)
A673 [1]
  TGI: 1700 nM
[2]
  TGI: 800 nM
[3]
  TGI: 1100 nM
Hep293TT [4]
  TGI: 600 nM
A673 [5]
  Emax: 100%
[6]
  Emax: 100%
[7]
  Emax: 100%
Hep293TT [8]
  Emax: 100%

## C=CC(=C)CCC1(C)C(C)CC(=O)C23C(=C[C@H](OC(=O)CC(C)C)CC12)[C@@H](OC(C)=O)O[C@H]3OC(C)=O (some centres undefined)
A673 [1]
  TGI: 1100 nM
[2]
  TGI: 670 nM
[3]
  TGI: 660 nM
Hep293TT [4]
  TGI: 1000 nM
A673 [5]
  Emax: 100%
[6]
  Emax: 100%
[7]
  Emax: 100%
Hep293TT [8]
  Emax: 100%

## C=CC(=C)CCC1(C)C(C)CC(O)C23C(=C[C@H](OC(=O)/C(C)=C\C)CC12)[C@@H](OC(C)=O)O[C@H]3OC(C)=O (some centres undefined)
A673 [1]
  TGI: 1000 nM
[2]
  TGI: 440 nM
[3]
  TGI: 700 nM
Hep293TT [4]
  TGI: 280 nM
A673 [5]
  Emax: 100%
[6]
  Emax: 100%
[7]
  Emax: 100%
Hep293TT [8]
  Emax: 100%

## C=CC(=C)CCC1(C)C(C)CC(=O)C23C(=C[C@H](OC(=O)/C(C)=C\C)CC12)[C@@H](OC(C)=O)O[C@H]3OC(C)=O (some centres undefined)
A673 [1]
  TGI: 3100 nM
[2]
  TGI: 1900 nM
[3]
  TGI: 2000 nM
Hep293TT [4]
  TGI: 1800 nM
A673 [5]
  Emax: 100%
[6]
  Emax: 100%
[7]
  Emax: 100%
Hep293TT [8]
  Emax: 100%

## C=CC(=C)CCC1(C)C(C)CC(=O)C23C(=C[C@H](OC(=O)C(C)C)CC12)[C@@H](OC(C)=O)O[C@H]3OC(C)=O (some centres undefined)
A673 [1]
  TGI: 4100 nM
[2]
  TGI: 2300 nM
[3]
  TGI: 2300 nM
Hep293TT [4]
  TGI: 3200 nM
A673 [5]
  Emax: 100%
[6]
  Emax: 100%
[7]
  Emax: 100%
Hep293TT [8]
  Emax: 100%
